# Assay results from ChEMBL document CHEMBL3585303, “Progress towards small molecule menin-mixed lineage leukemia (MLL) interaction inhibitors with in vivo utility” (Bioorg Med Chem Lett, 2015).
# Legend:
# [1] = Intrinsic clearance in human liver microsomes; format: ADME; conditions: read-out: CLH
# [2] = Intrinsic clearance in rat liver microsomes; format: ADME; conditions: read-out: CLH
# [3] = Unbound fraction in human plasma; format: ADME, cell-free
# Method in brief: (§1)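 Plasma protein binding was determined in human, rat or mouse plasma and reported as the fraction unbound (fu).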
# [4] = Unbound fraction in mouse plasma; format: ADME, cell-free; method in brief: as §1
# [5] = Plasma clearance in rat at 0.2 mg/kg, iv; format: ADME, organism-based
# Method in brief: (§2)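 Rats received a single IV dose of 0.2 mg/kg, given either as a discrete dose or within an IV cassette study. Reported parameters were plasma clearance CLp (mL/min/kg), T1/2, and volume of distribution at steady state Vss (L/kg).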
# [6] = Half life in rat at 0.2 mg/kg, iv; format: ADME, organism-based; conditions: in vivo; method in brief: as §2
# [7] = Volume of distribution at steady state in rat at 0.2 mg/kg, iv; format: ADME, organism-based; conditions: in vivo, read-out: Vdss; method in brief: as §2
# [8] = molecular target: Menin/Histone-lysine N-methyltransferase MLL (Homo sapiens, UniProt O00255); assay: Inhibition of menin-MLL1 interaction (unknown origin) incubated for 1 hr by fluorescein and Texas Red labeled MBM1 based fluorescence polarization assay; format: protein assay
# [9] = Unbound fraction in rat plasma; format: ADME, cell-free; method in brief: as §1
# [10] = Drug level in rat hepatic S9 fraction treated with compound 10b assessed as compound formation; format: ADME, tissue-based, Liver
# [11] = tested on: MV4-11; assay: Growth inhibition of human MV4-11 cells; format: functional
# Sequence of Menin/Histone-lysine N-methyltransferase MLL (O00255 whole entry): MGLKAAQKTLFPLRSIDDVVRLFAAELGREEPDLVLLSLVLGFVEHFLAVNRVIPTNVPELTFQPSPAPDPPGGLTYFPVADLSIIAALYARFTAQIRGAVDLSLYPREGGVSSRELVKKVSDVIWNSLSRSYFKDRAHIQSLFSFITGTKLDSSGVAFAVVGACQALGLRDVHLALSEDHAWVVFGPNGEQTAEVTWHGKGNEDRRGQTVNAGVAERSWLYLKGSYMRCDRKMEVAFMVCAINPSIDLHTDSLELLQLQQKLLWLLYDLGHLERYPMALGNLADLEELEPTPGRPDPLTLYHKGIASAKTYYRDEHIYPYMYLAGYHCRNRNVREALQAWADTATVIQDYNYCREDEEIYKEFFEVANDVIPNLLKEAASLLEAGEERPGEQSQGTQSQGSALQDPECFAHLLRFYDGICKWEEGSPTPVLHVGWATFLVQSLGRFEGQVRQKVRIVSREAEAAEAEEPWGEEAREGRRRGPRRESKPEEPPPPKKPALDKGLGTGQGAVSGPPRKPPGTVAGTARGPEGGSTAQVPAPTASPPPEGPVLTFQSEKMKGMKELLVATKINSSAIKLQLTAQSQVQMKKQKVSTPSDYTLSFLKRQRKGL
# Sequence of Menin/Histone-lysine N-methyltransferase MLL (Q03164 1-2718 partner limits assumed): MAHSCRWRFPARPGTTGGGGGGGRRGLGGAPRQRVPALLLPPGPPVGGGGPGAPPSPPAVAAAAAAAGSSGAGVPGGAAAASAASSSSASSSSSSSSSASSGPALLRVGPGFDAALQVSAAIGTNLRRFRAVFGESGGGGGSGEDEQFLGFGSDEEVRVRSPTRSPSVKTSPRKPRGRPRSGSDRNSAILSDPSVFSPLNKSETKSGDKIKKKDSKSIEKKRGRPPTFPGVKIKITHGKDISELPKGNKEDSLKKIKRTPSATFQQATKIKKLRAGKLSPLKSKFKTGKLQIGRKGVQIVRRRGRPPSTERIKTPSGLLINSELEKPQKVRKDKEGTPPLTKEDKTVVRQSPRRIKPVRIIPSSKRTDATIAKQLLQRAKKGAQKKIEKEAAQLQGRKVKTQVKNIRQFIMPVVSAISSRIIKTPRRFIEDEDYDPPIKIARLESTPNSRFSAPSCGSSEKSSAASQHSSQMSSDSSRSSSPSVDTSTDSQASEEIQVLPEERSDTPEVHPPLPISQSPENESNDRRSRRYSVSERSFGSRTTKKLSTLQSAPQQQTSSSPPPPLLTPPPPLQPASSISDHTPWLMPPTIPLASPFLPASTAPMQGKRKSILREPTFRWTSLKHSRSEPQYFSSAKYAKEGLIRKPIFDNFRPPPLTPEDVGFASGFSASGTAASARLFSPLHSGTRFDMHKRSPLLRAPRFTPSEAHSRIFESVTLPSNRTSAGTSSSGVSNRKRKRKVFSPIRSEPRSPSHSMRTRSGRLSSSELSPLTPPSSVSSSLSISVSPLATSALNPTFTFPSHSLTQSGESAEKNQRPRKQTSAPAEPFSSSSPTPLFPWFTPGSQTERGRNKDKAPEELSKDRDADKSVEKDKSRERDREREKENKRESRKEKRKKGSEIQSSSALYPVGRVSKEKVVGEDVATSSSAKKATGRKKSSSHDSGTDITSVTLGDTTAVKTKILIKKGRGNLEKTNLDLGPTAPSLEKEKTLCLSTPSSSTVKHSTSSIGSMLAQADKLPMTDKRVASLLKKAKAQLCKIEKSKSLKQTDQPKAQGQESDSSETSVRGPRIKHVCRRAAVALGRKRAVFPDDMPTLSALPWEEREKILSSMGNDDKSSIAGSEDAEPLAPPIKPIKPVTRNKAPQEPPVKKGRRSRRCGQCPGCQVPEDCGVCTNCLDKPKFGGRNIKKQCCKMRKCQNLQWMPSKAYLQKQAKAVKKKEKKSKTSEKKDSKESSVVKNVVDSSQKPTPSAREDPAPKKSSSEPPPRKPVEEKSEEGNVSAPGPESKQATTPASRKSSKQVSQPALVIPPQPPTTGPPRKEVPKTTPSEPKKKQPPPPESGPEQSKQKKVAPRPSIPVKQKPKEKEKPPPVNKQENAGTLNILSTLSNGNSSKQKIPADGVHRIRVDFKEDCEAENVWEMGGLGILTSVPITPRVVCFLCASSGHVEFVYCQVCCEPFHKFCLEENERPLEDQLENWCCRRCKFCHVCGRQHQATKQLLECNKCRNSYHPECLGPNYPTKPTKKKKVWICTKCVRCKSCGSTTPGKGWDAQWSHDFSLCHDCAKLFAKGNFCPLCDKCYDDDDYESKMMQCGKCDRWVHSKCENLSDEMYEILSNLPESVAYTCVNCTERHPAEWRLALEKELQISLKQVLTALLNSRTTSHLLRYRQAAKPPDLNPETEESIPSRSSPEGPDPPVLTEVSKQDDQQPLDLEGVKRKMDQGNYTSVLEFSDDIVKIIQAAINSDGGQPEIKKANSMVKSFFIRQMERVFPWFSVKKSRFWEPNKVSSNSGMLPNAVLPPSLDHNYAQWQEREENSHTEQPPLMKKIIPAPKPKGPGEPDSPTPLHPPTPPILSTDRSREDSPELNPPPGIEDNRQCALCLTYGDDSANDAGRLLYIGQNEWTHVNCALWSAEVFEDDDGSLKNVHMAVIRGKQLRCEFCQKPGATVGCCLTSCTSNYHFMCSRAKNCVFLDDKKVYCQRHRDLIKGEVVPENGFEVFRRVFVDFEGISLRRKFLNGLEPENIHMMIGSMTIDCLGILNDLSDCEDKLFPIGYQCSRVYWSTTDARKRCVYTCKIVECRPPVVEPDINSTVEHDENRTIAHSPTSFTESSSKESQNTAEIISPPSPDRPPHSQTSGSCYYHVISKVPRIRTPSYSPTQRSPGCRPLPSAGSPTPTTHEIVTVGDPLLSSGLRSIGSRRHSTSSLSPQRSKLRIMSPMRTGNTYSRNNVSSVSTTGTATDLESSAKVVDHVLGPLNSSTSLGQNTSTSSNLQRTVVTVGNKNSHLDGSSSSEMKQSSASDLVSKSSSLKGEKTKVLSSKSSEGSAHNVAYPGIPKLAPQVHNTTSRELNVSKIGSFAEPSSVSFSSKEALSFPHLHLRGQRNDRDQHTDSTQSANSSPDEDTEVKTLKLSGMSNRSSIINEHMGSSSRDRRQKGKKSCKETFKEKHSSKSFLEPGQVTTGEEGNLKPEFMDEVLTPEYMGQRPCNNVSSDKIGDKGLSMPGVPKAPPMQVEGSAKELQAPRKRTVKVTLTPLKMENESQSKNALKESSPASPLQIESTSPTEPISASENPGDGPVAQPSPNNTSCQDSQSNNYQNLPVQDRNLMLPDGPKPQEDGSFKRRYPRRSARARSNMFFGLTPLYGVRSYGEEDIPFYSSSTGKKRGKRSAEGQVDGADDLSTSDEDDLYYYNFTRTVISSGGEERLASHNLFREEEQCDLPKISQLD
# Sequence of Menin/Histone-lysine N-methyltransferase MLL (Q03164 2719-3969 partner limits assumed): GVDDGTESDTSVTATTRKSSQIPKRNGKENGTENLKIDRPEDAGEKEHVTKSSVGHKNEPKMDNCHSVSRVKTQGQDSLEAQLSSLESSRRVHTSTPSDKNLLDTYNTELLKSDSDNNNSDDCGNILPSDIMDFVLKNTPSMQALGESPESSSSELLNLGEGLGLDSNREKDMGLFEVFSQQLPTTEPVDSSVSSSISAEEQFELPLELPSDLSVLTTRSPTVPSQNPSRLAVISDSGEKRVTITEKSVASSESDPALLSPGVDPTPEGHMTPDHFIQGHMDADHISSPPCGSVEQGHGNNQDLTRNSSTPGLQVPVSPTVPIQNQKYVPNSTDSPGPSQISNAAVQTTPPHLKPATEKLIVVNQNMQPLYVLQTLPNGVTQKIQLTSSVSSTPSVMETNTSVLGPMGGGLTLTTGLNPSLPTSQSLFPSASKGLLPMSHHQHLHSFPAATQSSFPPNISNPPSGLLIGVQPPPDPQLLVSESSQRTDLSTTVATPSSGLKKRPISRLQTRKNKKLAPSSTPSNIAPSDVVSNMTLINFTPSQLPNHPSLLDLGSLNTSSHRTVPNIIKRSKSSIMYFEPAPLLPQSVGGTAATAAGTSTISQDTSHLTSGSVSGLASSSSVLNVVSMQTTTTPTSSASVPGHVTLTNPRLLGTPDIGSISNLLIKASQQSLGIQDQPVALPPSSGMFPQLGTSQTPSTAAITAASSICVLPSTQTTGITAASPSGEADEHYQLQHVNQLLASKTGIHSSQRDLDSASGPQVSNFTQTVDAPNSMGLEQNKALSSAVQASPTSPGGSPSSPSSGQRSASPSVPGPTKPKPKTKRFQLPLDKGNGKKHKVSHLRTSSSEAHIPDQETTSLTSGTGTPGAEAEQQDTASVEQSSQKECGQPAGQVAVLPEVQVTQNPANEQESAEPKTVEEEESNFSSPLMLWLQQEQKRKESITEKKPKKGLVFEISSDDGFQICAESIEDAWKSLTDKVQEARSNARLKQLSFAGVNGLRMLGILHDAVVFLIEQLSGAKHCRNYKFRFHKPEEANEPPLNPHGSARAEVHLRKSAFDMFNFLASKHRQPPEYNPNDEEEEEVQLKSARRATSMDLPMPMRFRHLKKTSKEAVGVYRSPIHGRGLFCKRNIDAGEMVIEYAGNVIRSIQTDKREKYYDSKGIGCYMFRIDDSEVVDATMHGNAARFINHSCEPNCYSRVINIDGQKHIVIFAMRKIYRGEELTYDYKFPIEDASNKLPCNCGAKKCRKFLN
SMILES,CLint scaled [1] [mL/min/kg],CLint scaled [2] [mL/min/kg],fraction unbound [3],fraction unbound [4],clearance [5] [mL/min/kg],half-life [6] [h],Vd [7] [L/kg],IC50 [8] [nM],fraction unbound [9],Drug metabolism [10],GI50 [11] [nM]
N#Cc1ccc(OCCCN2CCC(C(O)(c3ccccc3)C3CCCC3)CC2)cc1 (stereo unspecified),124,919,0.004,0.013,40,1.6,2.9,–,–,–,–
N#Cc1ccc(OCCCN2CCC(C(O)(c3cccc(F)c3)c3nccs3)CC2)cc1 (stereo unspecified),69,273,0.04,–,32,2.8,7.2,460,0.108,–,–
O[C@](c1cccc(F)c1)(c1ccccn1)C1CCNCC1,–,–,–,–,–,–,–,–,–,metabolite_detected,–
NS(=O)(=O)c1ccc(OCCCN2CCC(C(O)(c3cccc(F)c3)c3nccs3)CC2)cc1 (stereo unspecified),50,206,0.17,0.166,26,1.4,4.4,–,0.322,–,–
CC1(C)CN=C(N2CCN(c3ncnc4sc(CC(F)(F)F)cc34)CC2)S1,–,–,–,–,–,–,–,–,–,–,3000
NS(=O)(=O)c1ccc(OCCCN2CCC(C(O)(c3ccccn3)C3CCCC3)CC2)cc1 (racemic),16.2,271,0.291,0.342,293,0.2,4.3,–,–,–,–
N#Cc1ccc(OCCCN2CCC(C(O)(c3nccs3)C3CCCC3)CC2)cc1 (stereo unspecified),77.4,558,0.117,0.192,–,–,–,–,–,–,–
